Reference: ChEMBL document CHEMBL3861979, “Polyprenylated Benzoylphloroglucinols with DNA Polymerase Inhibitory Activity from the Fruits of Garcinia schomburgkiana” (J Nat Prod, 2016)

Legend:
[1] = Inhibition of calf thymus DNA polymerase alpha assessed as reduction in [3H]dTTP incorporation using poly(dA)/oligo(dT)18 as template/primer preincubated for 10 mins followed by template/primer addition measured after 60 mins; design: species or system Bos taurus
Method in brief: (§1)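 IC50 values are given as mean ± SD from three independent experiments.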

DNA polymerase lambda = biological target: T1, DNA polymerase lambda (Homo sapiens, UniProt Q9UGP5); assay: Inhibition of recombinant human His-tagged DNA polymerase lambda assessed as reduction in [3H]dTTP incorporation using poly(dA)/oligo(dT)18 as template/primer preincubated for 10 mins followed by template/primer addition measured after 60 mins; method in brief: as §1
T1 sequence (Q9UGP5 whole entry): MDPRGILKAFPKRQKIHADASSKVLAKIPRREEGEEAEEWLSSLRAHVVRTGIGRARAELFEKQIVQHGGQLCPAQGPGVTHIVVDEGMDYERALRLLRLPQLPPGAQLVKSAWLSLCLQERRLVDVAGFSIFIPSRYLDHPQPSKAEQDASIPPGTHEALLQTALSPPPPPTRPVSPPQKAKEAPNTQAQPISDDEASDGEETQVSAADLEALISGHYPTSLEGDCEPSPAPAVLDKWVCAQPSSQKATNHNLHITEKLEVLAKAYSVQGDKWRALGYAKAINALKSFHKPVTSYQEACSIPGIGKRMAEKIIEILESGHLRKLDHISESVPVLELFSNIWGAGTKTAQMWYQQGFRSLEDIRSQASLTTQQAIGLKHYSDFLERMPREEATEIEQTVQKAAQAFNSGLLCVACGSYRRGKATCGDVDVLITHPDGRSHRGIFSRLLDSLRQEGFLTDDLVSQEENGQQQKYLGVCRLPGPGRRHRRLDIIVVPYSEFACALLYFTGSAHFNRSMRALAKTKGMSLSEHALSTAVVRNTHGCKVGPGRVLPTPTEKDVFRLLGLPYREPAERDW

[2] = Cytotoxicity against human HeLa cells assessed as reduction in cell viability after 24 hrs by MTT assay; assay type: functional; conditions: read-out: LD50 (the source's name)
Method in brief: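 HeLa human cervical cancer cultured cells. Potency is expressed as median lethal dose (LD50). Values are mean ± SD of five independent experiments.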

| Structure (SMILES) | IC50 [1] | IC50 (DNA polymerase lambda) | CC50 [2] |
| --- | --- | --- | --- |
| C=C(C)[C@@H](O)CC/C(C)=C/C[C@@H]1C[C@]2(CC=C(C)C)C(=O)[C@@](CC=C(C)C)(C(=O)C(C(=O)c3ccc(O)c(O)c3)=C2O)[C@@]1(C)CCC=C(C)C | 6.4 µM | 5.8 µM | 9.9 µM |
| C[C@@]1(CO)[C@H](O)CC[C@@]2(C)[C@H]1CC[C@H]1C[C@@H]3C[C@@]12CC[C@]3(O)CO [APHIDICOLIN] | 19.6 µM | > 200 µM | 22 µM |
| CC(C)=CCC[C@@]1(C)[C@H](C/C=C(\C)C/C=C/C(C)(C)O)C[C@]2(CC=C(C)C)C(=O)[C@@]1(CC=C(C)C)C(=O)C(C(=O)c1ccc(O)c(O)c1)=C2O | 8.8 µM | 5.6 µM | 73.4 µM |
| C=C(C)[C@H](O)CC/C(C)=C/C[C@@H]1C[C@]2(CC=C(C)C)C(=O)[C@@](CC=C(C)C)(C(=O)C(C(=O)c3ccc(O)c(O)c3)=C2O)[C@@]1(C)CCC=C(C)C | 6.3 µM | 5 µM | 9.8 µM |
| CC(C)=CC[C@@H]1C[C@]2(CC=C(C)C)C(=O)[C@@]3(CC=C(C)C)C(O[C@@H](C(C)(C)O)CC[C@@]13C)C(C(=O)c1ccc(O)c(O)c1)=C2O (some centres undefined) | 5.6 µM | 7.4 µM | 6.5 µM |
| C=C(C)C(O)C[C@@H]1C[C@]2(CC=C(C)C)C(=O)[C@@](CC=C(C)C)(C(=O)C(C(=O)c3ccc(O)c(O)c3)=C2O)[C@@]1(C)CCC=C(C)C (some centres undefined) | 8.6 µM | 8.8 µM | 66.5 µM |
| CC(C)=CCC[C@@]1(C)[C@H](CC=C(C)C)C[C@]2(CC=C(C)C)C(=O)[C@@]1(CC=C(C)C)C(=O)C(C(=O)c1ccc(O)c(O)c1)=C2O [GUTTIFERONE K] | – | 5.4 µM | – |
| Cc1cn([C@H]2CC[C@@H](COP(=O)(O)OP(=O)(O)OP(=O)(O)O)O2)c(=O)[nH]c1=O | > 200 µM | 28.7 µM | > 200 µM |
| CC(C)=CCC/C(C)=C/C[C@@H]1C[C@]2(CC=C(C)C)C(=O)[C@@]3(CC=C(C)C)C(O[C@@H](C(C)(C)O)CC[C@@]13C)C(C(=O)c1ccc(O)c(O)c1)=C2O (some centres undefined) | 5.4 µM | 6.9 µM | 5.9 µM |
| CC(C)=CCC[C@@]1(C)[C@H](CC=C(C)C)C[C@]2(CC=C(C)C)C(=O)[C@@]1(CC=C(C)C)C(=O)C(C(=O)c1cccc(O)c1)=C2O | 6.5 µM | 5.7 µM | 10.2 µM |
| CC(C)=CCC/C(C)=C/CC1(CC=C(C)C)C(O)=C(C(=O)c2ccc(O)c(O)c2)C(=O)C2=C1OC(C)(C)C=C2 (centres undefined) | 7.9 µM | 6.2 µM | 50.8 µM |
| CC(C)=CCC/C(C)=C/C[C@@H]1C[C@]2(CC=C(C)C)C(=O)[C@@](CC=C(C)C)(C(=O)C(C(=O)c3ccc(O)c(O)c3)=C2O)[C@@]1(C)CCC=C(C)C [OBLONGIFOLIN C] | 5.7 µM | 5.2 µM | 7.3 µM |
